Structures are written as SMILES. Active and inactive are the calls of the source. The rule behind the calls is not given here.

As usually defined, the TGI is the reduction of tumour growth relative to the control group.

For data set [1], the target named is Signal transducer and activator of transcription 3 (Homo sapiens) (UniProt P40763). In words: Inhibition of STAT3 in human Hs578T cells assessed as reduction of cyclin D1 mRNA expression at 0.3 to 1 uM after 24 hrs by RT-PCR analysis. In kind it is cell-based. The settings on record: Hs-578T. In a few lines:
(§1)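 HS578T and SUM149PT cells treated for 24 h with increasing concentrations. Transcripts measured by RT-PCR, normalized to GAPDH as loading control.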

The target is the same in data set [2]. In words: Inhibition of STAT3 in human SUM149PT cells assessed as reduction of cyclin D1 mRNA expression at 0.3 to 1 uM after 24 hrs by RT-PCR analysis. In kind it is cell-based. In a few lines:
as §1

Data set [3] has the same target. In words: Inhibition of STAT3 in human Hs578T cells assessed as reduction of survivin mRNA expression at 0.3 to 1 uM after 24 hrs by RT-PCR analysis. As to conditions: Hs-578T. In kind it is cell-based. In a few lines: as §1
The target is the same in data set [4]. Put plainly: Inhibition of STAT3 in human SUM149PT cells assessed as reduction of survivin mRNA expression at 0.3 to 1 uM after 24 hrs by RT-PCR analysis. In kind it is cell-based. In a few lines:
as §1

Data set [5] deals with Hs-578T. Put plainly: Induction of PTPN6 mRNA expression in human Hs578T cells after 24 hrs by RT-PCR analysis. Type of data set: functional, cell-based. In a few lines:
(§2)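 HS578T and SUM149PT cells given increasing concentrations for 24 h. PTPN6 mRNA measured by RT-PCR, with GAPDH as loading control.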

Data set [6] has as its system SUM149PT. Put plainly: Induction of PTPN6 mRNA expression in human SUM149PT cells after 24 hrs by RT-PCR analysis. In kind it is functional, cell-based. In a few lines: as §2
The target in data set [7] is Tyrosine-protein phosphatase non-receptor type 6 (Homo sapiens) (UniProt P29350). Put plainly: Induction of PTPN6 in human Hs578T cells assessed as inhibition of STAT3 phosphorylation at 3 uM after 16 hrs by Western blotting analysis in presence of pervanadate. Type of data set: cell-based. The settings on record: Hs-578T. In a few lines:
(§3)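 HS578T and SUM149PT cells treated for 16 h without or with increasing pervanadate as a phosphatase inhibitor; JAK1/2 inhibitor CP690550 run in parallel. Lysates immunoblotted for phospho-STAT3 (Y705), with β-actin as loading control.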

The target is the same in data set [8]. Put plainly: Induction of PTPN6 in human SUM149PT cells assessed as inhibition of STAT3 phosphorylation at 3 uM after 16 hrs by Western blotting analysis in presence of pervanadate. In kind it is cell-based. In a few lines:
as §3
In general terms: In western blotting, separated proteins are transferred to a membrane and probed.

Data set [9] has as its system Hs-578T. In words: Induction of PTPN6 protein expression in human Hs578T cells transfected with control-siRNA after 24 hrs by Western blotting analysis. In kind it is functional, cell-based. In a few lines: (§4)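 HS578T cells transfected with 100 nM control or PTPN6 siRNA using Lipofectamine 2000 in serum-free medium. Medium with 20% FBS added after 4 h, and cells kept 3 days. Then treated with DMSO or compound for 24 h. PTPN6 and phospho-STAT3 immunoblotted and quantified by ImageJ densitometry.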

Data set [10] has as its system Hs-578T. Put plainly: Induction of PTPN6 protein expression in human Hs578T cells transfected with PTPN6-siRNA after 24 hrs by Western blotting analysis. In kind it is functional, cell-based. In a few lines:
as §4

A short description of data set [11]: Drug uptake in human MDA-MB-231 cell cytoplasm at 10 uM after 1 hr by two-photon confocal microscopy. In kind it is ADME, cell-based. As to conditions: mda-mb-231, 1 h. In a few lines: (§5)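 MDA-MB-231 cells grown overnight on fibronectin/[…]-coated slides, then given 10 μM compound or DMSO for 1 h. Cells washed with PBS and fixed in 4% formaldehyde. Two-photon excitation at 725 nm, emission collected through a 500–550 nm filter.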

A short description of data set [12]: Drug uptake in human MDA-MB-231 cell nucleus at 10 uM after 1 hr by two-photon confocal microscopy. Type of data set: ADME, cell-based. The settings on record: mda-mb-231, 1 h. The gist of the method: as §5
The test system of data set [13] is A549. Put plainly: Antitumor activity against human A549 cells xenografted in athymic Balb/c nude mouse at 10 mg/kg, ip administered every other day for 27 days measured on day 5. In kind it is functional. The settings on record: route intraperitoneal, read-out: TGI. The gist of the method:
(§6)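 Male and female athymic nude mice (18–22 g) implanted subcutaneously in the right auxiliary region with 3×10^6 A549 cells. Mice were randomized into groups of five 3 days after implantation, and dosing started at about 50 mm³ tumor. Working solution 1 mg/mL in 10% Cremophore/3% PEG400/87% PBS; ip every other day, vehicle control. Caliper volume L×w×w/2, mean ± SEM, n = 5.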
(In general: Xenograft models place foreign cells or tissue in a host animal.)

The test system of data set [14] is A549. In words: Antitumor activity against human A549 cells xenografted in athymic Balb/c nude mouse at 10 mg/kg, ip administered every other day for 27 days measured on day 9. In kind it is functional. As to conditions: route intraperitoneal, read-out: TGI. In a few lines: as §6
Data set [15] concerns A549. Put plainly: Antitumor activity against human A549 cells xenografted in athymic Balb/c nude mouse at 10 mg/kg, ip administered every other day for 27 days measured up to day 27. In kind it is functional. The settings on record: 648 h, route intraperitoneal, read-out: TGI. The gist of the method: as §6
The subject of data set [16] is Mus musculus. Put plainly: Toxicity in athymic Balb/c nude mouse xenografted with human SUM149 cells assessed as change in body weight at 10 to 30 mg/kg, ip administered every other day for 5 days. Also noted: dose 10-30 mg/kg, route intraperitoneal. Type of data set: organism-based. As to conditions: in vivo, 120 h. The gist of the method: (§7)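 SUM149 cells (3×10^6) implanted subcutaneously in the right auxiliary region of male and female athymic nude mice (18–22 g). Groups of five, randomized; dosed ip every other day at 10 or 30 mg/kg from 1 mg/mL Cremophore 10%/PEG400 3%/PBS vehicle, vehicle control. Tumor volume by caliper (L×w×w/2); body weight, appetite, activity and lethargy monitored.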

In data set [17] the test system is Mus musculus. In words: Toxicity in athymic Balb/c nude mouse xenografted with human SUM149 cells assessed as loss of appetite at 10 to 30 mg/kg, ip administered every other day for 5 days. In kind it is organism-based. Also noted: dose 10-30 mg/kg, route intraperitoneal. As to conditions: in vivo, 120 h. In a few lines:
as §7

In data set [18] the test system is Mus musculus. Put plainly: Toxicity in athymic Balb/c nude mouse xenografted with human SUM149 cells assessed as decreased activity at 10 to 30 mg/kg, ip administered every other day for 5 days. In kind it is organism-based. Also noted: dose 10-30 mg/kg, route intraperitoneal. The settings on record: in vivo, 120 h. The gist of the method:
as §7

The subject of data set [19] is Mus musculus. In words: Toxicity in athymic Balb/c nude mouse xenografted with human SUM149 cells assessed as lethargy at 10 to 30 mg/kg, ip administered every other day for 5 days. In kind it is organism-based. Also noted: dose 10-30 mg/kg, route intraperitoneal. The settings on record: in vivo, 120 h. In a few lines:
as §7

Data set [20] can be described thus: Antitumor activity against human SUM149 cells xenografted in athymic Balb/c nude mouse at 10 to 30 mg/kg, ip administered every other day for 5 days measured on day 5. In kind it is functional, SUM149PT. The settings on record: dose mg/kg 10-30; route intraperitoneal. The gist of the method:
as §7

Data set [21] can be described thus: Antitumor activity against human SUM149 cells xenografted in athymic Balb/c nude mouse assessed as PTPN6 upregulation at 30 mg/kg, ip administered every other day for 5 days measured on day 5 by Western blotting analysis. Also noted: dose 30 mg/kg. Type of data set: functional, organism-based. As to conditions: SUM149PT. In a few lines: (§8)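 SUM149 subcutaneous xenografts in nude mice (n = 5), dosed ip every other day in Cremophore/PEG400/PBS vehicle. Tumors taken on day 5 were immunoblotted for PTPN6, STAT3 and pSTAT3, with GAPDH as control. PTPN6 quantified by densitometry with a one-tailed t test.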

For data set [22], the system named is SUM149PT. Put plainly: Antitumor activity against human SUM149 cells xenografted in athymic Balb/c nude mouse assessed as reduction in pSTAT3 level at 30 mg/kg, ip administered every other day for 5 days measured on day 5 by Western blotting analysis. Type of data set: functional, organism-based. Also noted: dose 30 mg/kg. The gist of the method: as §8

Sequence of Signal transducer and activator of transcription 3 (Homo sapiens) (P40763 whole entry): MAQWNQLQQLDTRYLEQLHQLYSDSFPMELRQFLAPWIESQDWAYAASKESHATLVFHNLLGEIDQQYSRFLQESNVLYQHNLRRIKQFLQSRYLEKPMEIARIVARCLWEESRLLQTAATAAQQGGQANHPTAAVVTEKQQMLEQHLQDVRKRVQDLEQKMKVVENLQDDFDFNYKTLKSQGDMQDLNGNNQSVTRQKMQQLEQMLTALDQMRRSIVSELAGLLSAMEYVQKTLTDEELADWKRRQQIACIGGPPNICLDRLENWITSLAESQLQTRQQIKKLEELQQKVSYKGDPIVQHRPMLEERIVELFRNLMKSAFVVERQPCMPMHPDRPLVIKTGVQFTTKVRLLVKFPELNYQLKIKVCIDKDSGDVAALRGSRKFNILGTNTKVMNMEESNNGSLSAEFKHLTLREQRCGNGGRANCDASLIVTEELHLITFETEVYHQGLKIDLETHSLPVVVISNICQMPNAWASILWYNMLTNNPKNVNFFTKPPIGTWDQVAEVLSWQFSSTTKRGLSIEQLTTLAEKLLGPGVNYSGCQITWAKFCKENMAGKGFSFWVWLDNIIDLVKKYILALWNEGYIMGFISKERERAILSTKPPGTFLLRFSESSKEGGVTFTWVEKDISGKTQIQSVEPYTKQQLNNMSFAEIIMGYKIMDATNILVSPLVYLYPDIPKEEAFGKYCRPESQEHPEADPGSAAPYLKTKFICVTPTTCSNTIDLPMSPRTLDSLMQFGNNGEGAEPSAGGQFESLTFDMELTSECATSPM
Sequence of Tyrosine-protein phosphatase non-receptor type 6 (Homo sapiens) (P29350 whole entry): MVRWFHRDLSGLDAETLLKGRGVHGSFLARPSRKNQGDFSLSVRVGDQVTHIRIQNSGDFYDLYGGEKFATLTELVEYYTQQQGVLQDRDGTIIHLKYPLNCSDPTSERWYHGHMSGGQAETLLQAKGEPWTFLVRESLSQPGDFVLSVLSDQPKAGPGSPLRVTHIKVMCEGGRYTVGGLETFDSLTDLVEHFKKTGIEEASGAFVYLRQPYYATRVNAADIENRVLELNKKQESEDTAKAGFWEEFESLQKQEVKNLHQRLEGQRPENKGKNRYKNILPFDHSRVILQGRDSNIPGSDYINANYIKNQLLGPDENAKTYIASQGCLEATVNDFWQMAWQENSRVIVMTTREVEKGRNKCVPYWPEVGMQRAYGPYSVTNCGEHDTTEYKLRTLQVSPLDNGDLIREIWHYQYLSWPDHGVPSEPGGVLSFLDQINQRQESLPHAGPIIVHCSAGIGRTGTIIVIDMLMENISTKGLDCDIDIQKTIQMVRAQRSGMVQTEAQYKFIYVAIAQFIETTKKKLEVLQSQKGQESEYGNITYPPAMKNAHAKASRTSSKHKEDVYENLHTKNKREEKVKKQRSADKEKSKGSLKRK

For `Cc1c(OS(=O)(=O)c2cccc3c(N(C)C)cccc23)ccc2c1[nH]c1cc(O)ccc12`, the inhibition entry in data set [1], in data set [2], in [3] and in data set [4] was “Active” each time. Moreover, the Activity entry in [5] is “Dose-dependent effect”; in data set [6] it was “Dose-dependent effect”; in [16], “Non-toxic”; in data set [17], “Non-toxic”; in data set [18], “Non-toxic”; in data set [19] it was “Non-toxic”. The inhibition entry in data set [7] and in data set [8] was “inactive” throughout. The outcome in [9], in data set [21] and in data set [22] was Active. Further, the result in data set [10] was inactive. Also, the Drug uptake result was “Active” in data set [11] and “Not Active” in data set [12]. Besides, the inhibition in vivo at 10 mg/kg is 68.7% in [13], 73.8% in [14] and 54.9% in data set [15]. Besides, the TGI in data set [20] came to 57%.

Values taken from ChEMBL document CHEMBL3352378, “Novel carbazole inhibits phospho-STAT3 through induction of protein-tyrosine phosphatase PTPN6” (J Med Chem, 2014).
